The target in experiment [1] is T1, Myosin light chain kinase, smooth muscle (Gallus gallus, UniProt P11799). The experiment in a line: Inhibition of native form of chicken MLCK (myosin light chain kinase). In outline:
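Native calmodulin-dependent gizzard MLCK, over 95% homogeneous, with 200 nM calmodulin, 1 mM EGTA and about 200 μM excess free Ca2+. Started with ATP and stopped with HCl; phosphocellulose filter counting. Graphical IC50 from duplicates at four concentrations, or % inhibition at a single concentration.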

For experiment [2], the target named is T1, Myosin light chain kinase, smooth muscle. Kind of experiment: Inhibition of calmodulin-independent form of myosin light chain kinase isolated from chicken gizzard. In outline:
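Chicken gizzard MLCK made calmodulin-independent by limited trypsin digestion. It was started with ATP and stopped with HCl. Phosphate in substrate was counted on phosphocellulose filters. IC50 was read graphically from duplicates at four concentrations and reported as the mean, or as % inhibition at one concentration.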

Non-standard residues stand in square brackets, D forms with d. Residues, ends and D or L forms follow the SMILES beside them. ξ: configuration not given here. *: point of attachment. Tyr(3,5-I2) = N[C@@H](Cc1cc(I)c(O)c(I)c1)C(=O)O; Tyr(3-I) = N[C@@H](Cc1ccc(O)c(I)c1)C(=O)O; Dip = N[C@H](C(=O)O)C(c1ccccc1)c1ccccc1; 2Nal = N[C@@H](Cc1ccc2ccccc2c1)C(=O)O; Cha = N[C@@H](CC1CCCCC1)C(=O)O; ξαMeS = CC(N)(CO)C(=O)O; X3 = c1ccc(CCCCO*)cc1; OBn = c1ccc(CO*)cc1; X2 = CCCCO*

Broadly, the IC50 is the concentration that gives 50% inhibition.

T1 sequence (P11799 whole entry): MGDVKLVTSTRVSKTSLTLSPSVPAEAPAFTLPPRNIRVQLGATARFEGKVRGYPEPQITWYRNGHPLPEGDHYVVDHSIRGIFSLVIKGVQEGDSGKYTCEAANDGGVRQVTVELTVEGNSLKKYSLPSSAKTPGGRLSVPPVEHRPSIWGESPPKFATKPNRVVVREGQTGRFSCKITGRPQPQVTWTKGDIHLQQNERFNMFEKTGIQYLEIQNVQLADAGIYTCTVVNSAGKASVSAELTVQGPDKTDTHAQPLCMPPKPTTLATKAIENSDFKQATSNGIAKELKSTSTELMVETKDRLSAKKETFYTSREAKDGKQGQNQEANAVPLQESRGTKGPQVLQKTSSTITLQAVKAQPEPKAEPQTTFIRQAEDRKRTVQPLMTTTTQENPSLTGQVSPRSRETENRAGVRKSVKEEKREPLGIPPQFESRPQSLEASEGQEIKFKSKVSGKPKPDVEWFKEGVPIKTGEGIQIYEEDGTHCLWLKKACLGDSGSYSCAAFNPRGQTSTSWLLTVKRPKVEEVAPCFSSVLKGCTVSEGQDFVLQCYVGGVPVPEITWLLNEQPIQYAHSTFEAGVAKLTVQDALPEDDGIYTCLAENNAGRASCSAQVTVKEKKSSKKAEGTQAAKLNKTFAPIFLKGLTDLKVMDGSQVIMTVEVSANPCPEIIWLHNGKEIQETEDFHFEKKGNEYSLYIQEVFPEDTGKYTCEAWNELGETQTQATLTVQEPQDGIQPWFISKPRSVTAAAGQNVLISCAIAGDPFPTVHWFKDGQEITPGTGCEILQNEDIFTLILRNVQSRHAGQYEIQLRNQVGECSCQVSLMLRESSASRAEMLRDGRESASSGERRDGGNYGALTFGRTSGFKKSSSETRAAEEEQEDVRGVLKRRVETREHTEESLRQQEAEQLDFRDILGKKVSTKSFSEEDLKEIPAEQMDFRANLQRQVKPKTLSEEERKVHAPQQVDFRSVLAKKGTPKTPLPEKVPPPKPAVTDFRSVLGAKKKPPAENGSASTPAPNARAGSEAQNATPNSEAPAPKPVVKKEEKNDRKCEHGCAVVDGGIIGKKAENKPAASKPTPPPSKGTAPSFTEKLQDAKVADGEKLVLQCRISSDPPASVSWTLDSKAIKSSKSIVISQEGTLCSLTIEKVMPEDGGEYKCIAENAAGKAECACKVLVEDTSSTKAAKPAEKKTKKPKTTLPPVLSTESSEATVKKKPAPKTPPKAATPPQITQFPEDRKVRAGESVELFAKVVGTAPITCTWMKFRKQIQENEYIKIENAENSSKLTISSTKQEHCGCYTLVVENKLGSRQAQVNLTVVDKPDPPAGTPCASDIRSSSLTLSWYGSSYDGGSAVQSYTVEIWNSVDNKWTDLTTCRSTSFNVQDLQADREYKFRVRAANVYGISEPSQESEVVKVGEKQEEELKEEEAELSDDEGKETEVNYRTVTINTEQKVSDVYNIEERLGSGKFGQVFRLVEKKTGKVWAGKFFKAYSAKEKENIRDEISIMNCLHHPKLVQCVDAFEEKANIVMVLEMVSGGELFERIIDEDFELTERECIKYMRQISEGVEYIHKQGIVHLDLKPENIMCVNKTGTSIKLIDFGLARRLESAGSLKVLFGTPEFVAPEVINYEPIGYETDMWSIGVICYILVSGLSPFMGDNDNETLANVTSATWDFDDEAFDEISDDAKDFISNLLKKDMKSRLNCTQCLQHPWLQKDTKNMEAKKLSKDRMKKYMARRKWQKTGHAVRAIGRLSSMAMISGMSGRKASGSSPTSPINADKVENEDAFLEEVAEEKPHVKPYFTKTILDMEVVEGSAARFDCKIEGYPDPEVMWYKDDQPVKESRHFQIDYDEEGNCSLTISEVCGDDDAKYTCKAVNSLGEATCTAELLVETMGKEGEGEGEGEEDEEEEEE

As to `CC(C)[C@H](NC(=O)[C@H](CC(N)=O)NC(=O)C(C)(N)CO)C(=O)N[C@@H](Cc1ccccc1)C(=O)N[C@@H](C)C(=O)OCc1ccccc1` (some centres undefined) (H-[ξαMeS]NVFA-OBn), the concentration for half-maximal inhibition (IC50) in experiment [1] was 350 µM.

For `CC(C)[C@H](NC(=O)[C@H](CC(N)=O)NC(=O)[C@@H](N)CO)C(=O)N[C@@H](Cc1ccccc1)C(=O)N[C@@H](C)C(=O)OCCCCc1ccccc1` (H-SNVFA-X3), the IC50 in experiment [1] was determined as 19 µM.

For `CC(C)[C@H](NC(=O)[C@@H](NC(=O)[C@@H](N)CO)C(C)C)C(=O)N[C@@H](Cc1ccccc1)C(=O)N[C@@H](C)C(=O)OCc1ccccc1` (H-SVVFA-OBn), the IC50 in experiment [2] worked out at 24 µM.

Consider `CC(C)[C@H](NC(=O)[C@H](CC(N)=O)NC(=O)[C@H](CO)NC(=O)[C@@H](NC(=O)[C@H](C)N)[C@@H](C)O)C(=O)N[C@@H](Cc1ccccc1)C(=O)N[C@@H](C)C(=O)OCc1ccccc1` (H-ATSNVFA-OBn), for which the IC50 in experiment [1] worked out at 31 µM.

For the compound `CC(C)[C@H](NC(=O)CNC(=O)[C@@H](N)CO)C(=O)N[C@@H](Cc1ccccc1)C(=O)N[C@@H](C)C(=O)OCc1ccccc1` (H-SGVFA-OBn), in experiment [1], inhibition was half-maximal at 450 µM (IC50).

`CC(C)[C@@H](NC(=O)[C@@H](CC(N)=O)NC(=O)[C@H](N)CO)C(=O)N[C@H](Cc1ccccc1)C(=O)N[C@H](C)C(=O)OCc1ccccc1` displayed an IC50 in experiment [1] of 12 µM.

In experiment [2], `CC(C)[C@H](/C=C/[C@H](CC(N)=O)NC(=O)[C@@H](N)CO)C(=O)N[C@@H](Cc1ccccc1)C(=O)N[C@@H](C)C(=O)NCc1ccccc1` yielded an IC50 of 278 µM.

`CC(C)[C@H](NC(=O)[C@H](CC(N)=O)NC(=O)[C@@H]1CCCN1)C(=O)N[C@@H](Cc1ccccc1)C(=O)N[C@@H](C)C(=O)OCc1ccccc1` (H-PNVFA-OBn): in experiment [1], the IC50 was 200 µM.

In the case of `CC(C)C[C@H](NC(=O)[C@H](CC(N)=O)NC(=O)[C@@H](N)CO)C(=O)N[C@@H](Cc1ccccc1)C(=O)N[C@@H](C)C(=O)OCc1ccccc1` (H-SNLFA-OBn), it took 3 µM to reach half-maximal inhibition in experiment [1] (IC50).

Turning to `CC(C)[C@@H](/C=C/[C@@H](Cc1ccccc1)C(=O)N[C@@H](C)C(=O)OCc1ccccc1)NC(=O)[C@H](CC(N)=O)NC(=O)[C@@H](N)CO`, the IC50 in experiment [2] came out at 36 µM.

`CC(C)[C@H](NC(=O)[C@H](CC(N)=O)NC(=O)[C@@H](N)CO)C(=O)N[C@H](CCCCc1ccccc1)Cc1ccccc1`: the half-inhibitory concentration (IC50) in experiment [2] stood at 12 µM.

In experiment [1], `CC(C)[C@H](NC(=O)[C@H](CC(N)=O)NC(=O)[C@@H](N)[C@@H](C)O)C(=O)N[C@@H](Cc1ccccc1)C(=O)N[C@@H](C)C(=O)OCc1ccccc1` (H-TNVFA-OBn) registered a half-inhibitory concentration (IC50) of 18 µM.

As for `CC(C)[C@H](NC(=O)[C@H](CC(N)=O)NC(=O)[C@@H](N)CO)C(=O)N[C@@H](Cc1c[nH]c2ccccc12)C(=O)N[C@@H](C)C(=O)OCc1ccccc1` (H-SNVWA-OBn), the IC50 in experiment [1] is 6 µM.

Regarding `CC(C)[C@H](NC(=O)[C@H](CC(N)=O)NC(=O)[C@@H](N)CO)C(=O)N[C@H](C(=O)N[C@@H](C)C(=O)OCc1ccccc1)C(c1ccccc1)c1ccccc1` (H-SNV[Dip]A-OBn), the midpoint of inhibition in experiment [1], the IC50, lay at 6 µM.

For `CC(C)[C@H](NC(=O)[C@H](CC(N)=O)NC(=O)[C@@H]1C[C@H](O)CN1)C(=O)N[C@@H](Cc1ccccc1)C(=O)N[C@@H](C)C(=O)OCc1ccccc1`, the half-maximal inhibitory concentration (IC50) in experiment [1] was 56 µM.

In the case of `CCCCOC(=O)[C@H](C)NC(=O)[C@H](Cc1ccccc1)NC(=O)[C@@H](NC(=O)[C@H](CC(N)=O)NC(=O)[C@@H](N)CO)C(C)C` (H-SNVFA-X2), the IC50 in experiment [2] turned out to be 185 µM.

Compound `CC(C)[C@H](NC(=O)[C@H](CC(N)=O)NC(=O)[C@@H](N)CO)C(=O)N[C@@H](Cc1ccc(O)cc1)C(=O)N[C@@H](C)C(=O)OCc1ccccc1` (H-SNVYA-OBn) had a half-inhibitory concentration (IC50) in experiment [1] of 45 µM.

In experiment [1], `CC(C)[C@H](NC(=O)[C@H](CC(N)=O)NC(=O)[C@@H](N)CS)C(=O)N[C@@H](Cc1ccccc1)C(=O)N[C@@H](C)C(=O)OCc1ccccc1` (H-CNVFA-OBn) came in with an IC50 of 8 µM.

Turning to `CC(C)[C@H](NC(=O)[C@H](CC(N)=O)NC(=O)[C@@H](N)CO)C(=O)N[C@H](/C=C\[C@@H](C)COCc1ccccc1)Cc1ccccc1`, half-maximal inhibition in experiment [2] (IC50) required 17 µM.

As for `CSCC[C@H](NC(=O)[C@H](CC(N)=O)NC(=O)[C@@H](N)CO)C(=O)N[C@@H](Cc1ccccc1)C(=O)N[C@@H](C)C(=O)OCc1ccccc1` (H-SNMFA-OBn), in experiment [1], the IC50 was 30 µM.

In the case of `CC(C)[C@H](NC(=O)[C@H](CC(N)=O)NC(=O)[C@@H](N)CO)C(=O)N[C@@H](Cc1ccc(O)c(I)c1)C(=O)N[C@@H](C)C(=O)OCc1ccccc1` (H-SNV[Tyr(3-I)]A-OBn), the 50% inhibitory concentration (IC50) in experiment [1] was determined as 1 µM.

The compound `CC(C)[C@H](NC(=O)[C@H](CC(N)=O)NC(=O)[C@@H](N)CO)C(=O)N[C@H](/C=C/C(CCCc1ccccc1)CCCc1ccccc1)Cc1ccccc1` came in with a half-maximal inhibitory concentration (IC50) in experiment [2] of 0.6 µM.

As to `CC(C)[C@H](NC(=O)[C@H](CC(N)=O)NC(=O)[C@@H](N)CO)C(=O)N[C@@H](Cc1cc(I)c(O)c(I)c1)C(=O)N[C@@H](C)C(=O)OCc1ccccc1` (H-SNV[Tyr(3,5-I2)]A-OBn), in experiment [1], the IC50 came to 7 µM.

`CC(C)[C@H](NC(=O)[C@H](CC(N)=O)NC(=O)[C@@H](N)CO)C(=O)N[C@@H](Cc1ccccc1)C(=O)N[C@@H](CO)C(=O)OCc1ccccc1` (H-SNVFS-OBn) had an IC50 in experiment [1] of 43 µM.

`CC(C)[C@H](NC(=O)[C@H](CC(N)=O)NC(=O)[C@@H](N)CO)C(=O)N[C@H](/C=C/C=C/c1ccccc1)Cc1ccccc1` had a concentration for half-maximal inhibition (IC50) in experiment [2] of 3.9 µM.

`C[C@H](NC(=O)[C@H](Cc1ccccc1)NC(=O)[C@@H](NC(=O)[C@H](CC(N)=O)NC(=O)[C@@H](N)CO)[C@@H](C)O)C(=O)OCc1ccccc1` (H-SNTFA-OBn) returned a half-maximal inhibitory concentration (IC50) in experiment [2] of 190 µM.

On to `CC(C)[C@H](NC(=O)[C@H](CC(N)=O)NC(=O)[C@H](CO)NC(=O)[C@@H](NC(=O)[C@H](C)NC(=O)[C@@H](N)CCCNC(=N)N)[C@@H](C)O)C(=O)N[C@@H](Cc1ccccc1)C(=O)N[C@@H](C)C(=O)OCc1ccccc1` (H-RATSNVFA-OBn), for which the IC50 in experiment [1] was found to be 38 µM.

Turning to `CSCC[C@H](N)C(=O)N[C@@H](CC(N)=O)C(=O)N[C@H](C(=O)N[C@@H](Cc1ccccc1)C(=O)N[C@@H](C)C(=O)OCc1ccccc1)C(C)C` (H-MNVFA-OBn), the concentration for half-maximal inhibition (IC50) in experiment [1] is 76 µM.

In the case of `CC(C)[C@H](NC(=O)[C@H](CC(N)=O)NC(=O)[C@H](CO)NC(=O)[C@@H](N)[C@@H](C)O)C(=O)N[C@@H](Cc1ccccc1)C(=O)N[C@@H](C)C(=O)OCc1ccccc1` (H-TSNVFA-OBn), the half-maximal inhibitory concentration (IC50) in experiment [1] was determined as 15 µM.

`CC(C)[C@H](NC(=O)[C@H](CC(N)=O)NC(=O)[C@@H](N)CO)C(=O)N[C@@H](Cc1ccccc1)C(=O)OCc1ccccc1` (H-SNVF-OBn) displayed a half-maximal inhibitory concentration (IC50) in experiment [1] of 160 µM.

In experiment [2], `CC(C)[C@@H](CN[C@@H](Cc1ccccc1)C(=O)N[C@@H](C)C(=O)OCc1ccccc1)NC(=O)[C@H](CC(N)=O)NC(=O)[C@@H](N)CO` registered an IC50 of 262 µM.

In turn, `CC(C)[C@H](NC(=O)[C@H](CC(N)=O)NC(=O)[C@@H](N)CO)C(=O)N[C@@H](Cc1ccc2ccccc2c1)C(=O)N[C@@H](C)C(=O)OCc1ccccc1` (H-SNV[2Nal]A-OBn) came in with an IC50 in experiment [1] of 12 µM.

For `CC(C)[C@H](NC(=O)[C@H](CC(N)=O)NC(=O)[C@@H](N)CO)C(=O)N[C@@H](CC1CCCCC1)C(=O)N[C@@H](C)C(=O)OCc1ccccc1` (H-SNV[Cha]A-OBn), the IC50 in experiment [1] was 12 µM.

Consider `C[C@H](NC(=O)[C@H](Cc1ccccc1)NC(=O)[C@H](Cc1ccccc1)NC(=O)[C@H](CC(N)=O)NC(=O)[C@@H](N)CO)C(=O)OCc1ccccc1` (H-SNFFA-OBn), for which the IC50 in experiment [1] worked out at 50 µM.

Values taken from ChEMBL document CHEMBL1124728, “Small peptide inhibitors of smooth muscle myosin light chain kinase” (J Med Chem, 1990).
